Bioassay records as filed in PubChem.
Only some compounds are listed: those with a hit (about 3% of all), similar ones and a draw of the others.
Granule exo inh: LAMP-1 surface exposure blockers, TALL-104 cells – cell-based, flow cytometry, MLPCN library, primary screen; TALL-104 LAMP-1 surface exposure; cells stimulated with thapsigargin and PMA; inhibition, % at 10 µM; actives 0.66% (n = 360,000);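 active = inhibition above about 55%, limit read from the data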
Pemphigus Ab inh: inhibitors of pemphigus antibody binding to DSG3, primary screen, biochemical, bead-based, flow cytometry, scFv-GFP; Desmoglein-3 (Homo sapiens), P32926; DSG3-coupled beads, scFv-anti-DSG3-GFP binding; stronger effect = lower value; AID 588358, 2011; actives 0.48% (n = 310,000); binding (percent of control), % at 10 µM;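 active = binding more than 3 SD below its plate's average and above zero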;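 also: hits lower antibody fragment binding to DSG3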
HNF4A DNA FP: change in binding of human HNF4A to DNA, primary screen, biochemical, fluorescence polarization, FITC-DNA | Hepatocyte nuclear factor 4-alpha (Homo sapiens), P41235 | 1 h | activity change, % at 10 µM | actives 0.3% (n = 360,000) | AID 1224865, 2016; in the data active = activity change above about 30%, passing the limit was not always enough
Target sequence (P41235 whole entry, looked up): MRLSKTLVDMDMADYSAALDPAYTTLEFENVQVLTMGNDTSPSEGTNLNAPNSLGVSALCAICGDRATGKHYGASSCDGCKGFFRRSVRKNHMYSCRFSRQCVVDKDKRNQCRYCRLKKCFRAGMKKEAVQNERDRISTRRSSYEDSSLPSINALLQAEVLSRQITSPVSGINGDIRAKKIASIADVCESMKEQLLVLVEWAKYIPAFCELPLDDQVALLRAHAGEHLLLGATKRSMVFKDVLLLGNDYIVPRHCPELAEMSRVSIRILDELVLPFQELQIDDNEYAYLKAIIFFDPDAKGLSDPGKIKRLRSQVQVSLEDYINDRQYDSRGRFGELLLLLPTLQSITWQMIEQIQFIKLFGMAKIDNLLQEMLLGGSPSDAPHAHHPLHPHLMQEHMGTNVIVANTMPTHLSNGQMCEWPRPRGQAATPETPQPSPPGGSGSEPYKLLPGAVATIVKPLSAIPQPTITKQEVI
Myeloid diff MLP: induction of myeloid progenitor differentiation, primary screen, cell-based, flow cytometry, MLPCN library | calls only at 10 µM | actives 1% (n = 360,000) | ER-HoxA9 myeloid progenitors, lysozyme-GFP differentiation;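 active = normalized GFP-positive differentiation at or above the plate's own cutoff, the solvent-only control mean plus 3 SD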;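 also: cells exposed to compound for four days before flow analysis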
SENP1 FRET inh: human SENP1 catalytic domain inhibitors, primary screen, biochemical, FRET, uHTS | actives 0.21% (n = 360,000) | AID 624204, 2012 | recombinant SENP1 catalytic domain, CyPet-SUMO1-YPet FRET cleavage | Sentrin-specific protease 1 (Homo sapiens), Q9P0U3 | inhibition, % at 10 µM;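 active = inhibition at least 30% at 10 µM, raw YFP signal under a set limit, fluorescence ratio 0.5 to 1.5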
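material = recombinant human SENP1 catalytic domain, His6-tagged | quantity = 20 pM enzyme | reagent = 25 nM SUMO1 FRET substrate | compound dosing = 10 µM single point, 0.5% DMSO | timing = 50 min enzyme reaction, room temperature, light-protected | detection = FRET, CFP and YFP emission | control set = no-enzyme low, enzyme-DMSO high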
Cardio protect: cardioprotection against H2O2-induced cell death, primary screen, uHTS, H9c2 cells, ATPLite luminescence; actives 0.63% (n = 360,000); protection from H2O2 cell death, % at 20 µM; H9c2 cardiomyocytes, H2O2 injury protection, 2 h;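 active = compounds giving at least 50% protection of heart cells from peroxide-induced death in the single-dose screen, raw or plate-pattern-corrected value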
Myeloid diff CP1: inducers of myeloid progenitor differentiation, confirmation, cell-based, GFP/Mac1 flow cytometry, cherry pick 01. shares compounds with Myeloid diff MLP. ER-HoxA9 myeloid progenitors, GFP/Mac1 double-positive flow. calls only. actives 2% (n = 2,300);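 active = share of green or green-and-red cells above 9 and 9% in run 1 or 4 and 3% in run 2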
GFP autofluor: compound fluorescence in myeloid differentiation counter-screen; ER-HoxA9 myeloid progenitors, no estrogen, GFP autofluorescence flow cytometry; vehicle wells 0%, positive control 100%; actives 7.4% (n = 2,300); fluorescence response, % (test concentration not listed); shares compounds with Myeloid diff MLP; AID 651707;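 active = over 5% cells positive for green fluorescent reporter, or over 2% positive for both it and APC stain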
Hits are given with their value; - = inactive; . = not tested or not shown; + = active, no number.

SMILES	Granule exo inh	Pemphigus Ab inh	HNF4A DNA FP	Myeloid diff MLP	SENP1 FRET inh	Cardio protect	Myeloid diff CP1	GFP autofluor
C1CCC2(CC1)C1=C(CCCC1)Nc1nnnn12	-	-	-	+	-	-	-	-
CC(C)CNC(=O)c1ccccc1SCC(=O)NC12CC3CC(CC(C3)C1)C2	-	-	-	+	-	-	-	-
COc1ccc(C(=O)N2CCc3cc(OC)c(OC)cc3C2c2ccc(OC)c(OC)c2)cc1 (centres undefined)	-	-	-	-	-	-	-	-
CCOC(=O)c1cnc2c(c(C)nn2CC)c1NCCN1CCOCC1	-	-	-	-	-	-	.	.
CCN(Cc1nc2cc(Cl)ccc2c(=O)[nH]1)C(=O)c1cc2c(s1)CCCCC2	-	-	-	-	-	-	-	-
CN(C(=O)c1ccc(NC(=O)C2CCCN(C(=O)OC(C)(C)C)C2)cc1)C1CCCCC1 (centres undefined)	-	-	-	-	-	-	.	.
CCc1nnc(NS(=O)(=O)c2ccc(NC(=S)NC(=O)c3cccnc3)cc2)s1	-	-	-	+	-	-	-	-
OC1CCNC(=S)N1c1ccccc1 (centres undefined)	-	-	-	+	-	-	-	-
O=c1c2ccccc2c(=O)n2n1Cc1ccccc1C2	-	-	-	-	-	-	.	.
CCc1ccc(NC2CC(=O)N(c3ccc(OC)cc3OC)C2=O)cc1 (centres undefined)	-	-	-	-	-	-	-	-
c1cnc(N2CCN(c3nc4ccccc4n4cnnc34)CC2)nc1	-	-	-	-	-	-	-	-
COc1ccc(Cn2c(C3CC3)nc3ccc(NC(=O)c4cccnc4)cc3c2=O)cc1	-	-	-	+	-	-	-	14
O=S(=O)(NCc1ccncc1)c1ccc(F)c(F)c1	-	-	-	-	-	-	-	-
Cn1c(=O)c2cc(S(=O)(=O)NC(Cc3ccccc3)C(=O)NCc3ccco3)ccc2n(C)c1=O (centres undefined)	-	-	-	-	-	-	-	-
O=S(=O)(NCc1ccccc1)c1cccc2nsnc12	-	-	-	-	-	-	.	.
CN(C(=O)CS(=O)(=O)c1cn(CC(=O)N2CCCCC2)c2ccccc12)c1ccccc1	-	-	-	-	-	-	.	.
O=C(CN1CCN(Cc2ccccc2)CC1)NNC(=O)c1ccccc1	-	-	-	-	-	-	-	-
COc1ccc(Nc2nc(N)nc(CN3CCN(c4ccc(F)cc4)CC3)n2)cc1	-	-	-	-	-	-	-	-
COC(=O)C1=CN(Cc2ccc(OC)c(OC)c2)C=C(C(=O)OC)C1c1cccc(F)c1	-	-	-	+	-	-	-	-
O=C(ONC(=O)C1C2C=CC(C2)C1C(=O)NOC(=O)c1ccccc1)c1ccccc1 (centres undefined)	-	-	-	-	-	-	-	-
Cc1c(C(=O)OC(C)C)[nH]c2c1C(=O)CC(C)(C)C2	-	-	-	+	-	-	-	-
COc1ccc(C2=NOC(Cn3nc(-c4ccccc4)cc3C(=O)NCc3cccs3)C2)cc1 (centres undefined)	-	-	-	-	-	-	-	-
CCC(=O)Nc1cccc(NC(=O)c2ccccc2Cl)c1	-	-	-	-	-	-	-	-
Cc1cc(C)n2nc(SCC(=O)NC(=O)c3ccccc3Cl)nc2n1	-	-	-	-	-	-	.	.
CN(C(=O)c1cccc(NC(=O)Cc2cccc([N+](=O)[O-])c2)c1)C1CC1	-	-	-	-	-	-	.	.
NNC(=O)c1ccc(CN2C(=O)c3cccc4cccc2c34)cc1	-	-	-	-	-	-	.	.
